From PubChem BioAssay
A selection: hits, their analogues and other compounds. The true share with any hit is near 2.7%.
NR1D1 modulator: modulators of Rev-erb alpha DNA binding, primary screen, biochemical, FITC-DNA, fluorescence polarization, uHTS | Nuclear receptor subfamily 1 group D member 1 (Homo sapiens), P20393 | activity, % at 10 µM | Rev-erbα–FITC-DNA binding, 90 min | 370,000 compounds, 0.79% hits;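 active = activity above about 14%, limit read from the data; passing the limit was not always enough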
Target sequence (P20393 whole entry, looked up): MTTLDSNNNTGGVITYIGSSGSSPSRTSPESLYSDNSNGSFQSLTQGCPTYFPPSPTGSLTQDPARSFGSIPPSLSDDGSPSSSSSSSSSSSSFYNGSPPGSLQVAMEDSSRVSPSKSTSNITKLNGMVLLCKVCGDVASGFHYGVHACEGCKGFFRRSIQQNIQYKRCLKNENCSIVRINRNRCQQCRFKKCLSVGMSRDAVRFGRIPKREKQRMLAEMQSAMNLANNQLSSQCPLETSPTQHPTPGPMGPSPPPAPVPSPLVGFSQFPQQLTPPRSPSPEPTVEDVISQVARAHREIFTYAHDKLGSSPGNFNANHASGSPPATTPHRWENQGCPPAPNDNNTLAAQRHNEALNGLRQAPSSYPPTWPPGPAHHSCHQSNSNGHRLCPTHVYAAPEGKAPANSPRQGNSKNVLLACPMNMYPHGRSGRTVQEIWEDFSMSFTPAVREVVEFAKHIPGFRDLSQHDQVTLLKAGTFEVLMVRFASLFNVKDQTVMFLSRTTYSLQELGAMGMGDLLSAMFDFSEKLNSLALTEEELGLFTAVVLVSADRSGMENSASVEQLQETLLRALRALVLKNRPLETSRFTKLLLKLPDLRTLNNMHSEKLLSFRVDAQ
MsrA inhibitor: bovine MsrA enzyme inhibitors, primary screen, biochemical, absorbance, HTS. purified bovine MsrA, absorbance read-out. AID 651718, 2012. 360,000 compounds, 0.75% hits. inhibition, % at 15.5 µM; in the data active = inhibition above about 4.5%
bovine MsrA act: bovine MsrA enzyme activators, primary screen, biochemical, absorbance, HTS; Methionine sulfoxide reductase A (Bos taurus); purified bovine MsrA, absorbance read-out; activation, % at 10.6 µM; 360,000 compounds, 0.3% hits; AID 602163, 2012; in the data active = activation above about 7.5%
sPLA2-III inh: human group III sPLA2 inhibitors, primary screen, biochemical, QFRET, BODIPY PC-A2 liposome substrate | Group 3 secretory phospholipase A2 (Homo sapiens), Q9NZ20 | QFRET BODIPY PC-A2 liposome hydrolysis, fluorescence | inhibition, % at 12.2 µM | 370,000 compounds, 0.56% hits;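 active = inhibition above mean plus 3 SD of compounds lying within the high and low control bounds, cut at about 19% in these data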
ASAP1 inh: inhibitors of human ASAP1 ArfGAP activity, primary screen, biochemical, fluorescence polarization. Arf-GAP with SH3 domain, ANK repeat and PH domain-containing protein 1 (Homo sapiens), …. ASAP1-stimulated ARF1 GTP hydrolysis, GDP FP detection. inhibition, % at 16.5 µM. 360,000 compounds, 0.19% hits; in the data active = inhibition above about 25%
ARFGAP1 inh: inhibitors of rat ARFGAP1 GAP activity, primary screen, biochemical, fluorescence polarization, GDP tracer; ADP-ribosylation factor GTPase-activating protein 1 (Rattus norvegicus), Q62848; Arfgap1-stimulated ARF1 GTP hydrolysis, GDP FP detection; inhibition, % at 16.5 µM; 360,000 compounds, 0.26% hits; AID 651572, 2012;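 active = inhibition above a per-plate limit, mean inhibition of low control wells plus 3 SD, cut at about 25% in these data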
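Material – truncated rat Arfgap1 GAP domain · Buffer or medium – HEPES-based buffer, pH 7.5 · Reagent – human ARF1(Δ1-17)-GTP substrate · Dosing – 16.5 µM single point, 1.26% DMSO · Schedule – GTP hydrolysis reaction 2 h at 25 °C · Technique – GDP detection by fluorescence polarization · Benchmarks – No-Arfgap1 wells (100%) versus DMSO full-reaction wells (0%) · Repeats – single replicate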
sPLA2 confirm: human group III sPLA2 inhibitors, confirmation, biochemical, QFRET, triplicate; shares compounds with sPLA2-III inh; recombinant hGIII-sPLA2, BODIPY PC-A2 QFRET fluorescence; inhibition, % at 12.2 µM; 2,000 compounds, 34% hits; AID 743280, 2014;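 active = mean inhibition across triplicates above the hit cutoff set in the earlier primary screen, cut at about 19% in these data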
BODIPY interf: 535nm fluorescence optical interference, confirmation, artefact control for HGIII-sPLA2 inhibitor project, biochemical, QFRET; shares compounds with sPLA2-III inh; 2,000 compounds, 8.5% hits; inhibition, % at 12.2 µM; BODIPY FL product fluorescence interference;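 active = average inhibition above the solvent-only control mean plus 3 SD, cut at about 6% in these data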
Numbers stand for hits; . = inactive; / = no result given.

SMILES	NR1D1 modulator	MsrA inhibitor	bovine MsrA act	sPLA2-III inh	ASAP1 inh	ARFGAP1 inh	sPLA2 confirm	BODIPY interf
C=CCN1C(C(=O)OC)CN(Cc2cn(Cc3ccc(F)cc3)nn2)CCS1(=O)=O (stereo not drawn)	.	/	/	.	/	/	/	/
COc1ccc(N2C(=O)c3ccccc3C2=O)cc1	.	.	.	.	.	.	/	/
NC(=O)c1ccc(NCC2CCCO2)c([N+](=O)[O-])c1 (stereo not drawn)	.	.	.	.	.	.	/	/
CN1C2=N[C@@H](c3ccccc3)CC(=O)N2/C(=C\c2ccccc2)[C@H]1c1ccccc1	.	/	/	.	/	/	/	/
C/C(N)=C(/C#N)C(=O)CSc1nc2ccccc2c(=O)n1-c1ccccc1C	.	.	.	.	.	.	/	/
Cc1nn(C)c(-c2n[nH]c(=S)n2-c2ccccc2)c1Cl	.	.	.	25.8	.	.	24.0	.
COC(=O)[C@]1(CNC(=O)C(C)(C)C)CC(=O)N(C)[C@@H]1c1ccccc1	.	/	/	.	/	/	/	/
Oc1ccc(/C=N/N(Cc2ccccc2)c2ccccc2)c(O)c1O	.	.	.	20	.	.	30	7.4
COC(=O)c1ccccc1NC(=O)NCC1CCN(Cc2ccc(OC)cc2)CC1	.	/	/	.	/	/	/	/
CCC(C(=O)Nc1ccccc1N1CCCC1)c1cccc(OC)c1 (stereo not drawn)	.	/	/	.	/	/	/	/
CN1CCC(=NNC(=O)C(=O)NC(C)(C)C)CC1	.	.	.	22.5	.	.	.	.
Cc1c(NC(=S)/C=C2\N(C)c3ccccc3C2(C)C)c(=O)n(-c2ccccc2)n1C	.	.	.	.	.	.	/	/
COC(=O)c1ccc(C(=O)Nc2ccc3c(c2)C(=O)NC3=O)cc1	.	.	.	22.5	.	.	.	6.8
COc1cc(C=NN2CCN(C(c3ccccc3)c3ccccc3)CC2)cc(OC)c1OC(C)=O	.	/	/	.	/	/	/	/
COC(=O)c1sc(NC(=O)c2cc(C)on2)nc1C	.	.	.	.	.	.	/	/
Cc1ccc(/C=N/NC(=O)CSc2nc3ccccc3c(=O)n2-c2ccccc2)s1	.	.	.	19.3	.	.	.	.
CN(C)c1ccc(-c2csc(C(C)(O)c3ccc(F)c(F)c3)n2)cc1 (stereo not drawn)	.	.	.	.	.	.	/	/
CCC(C)NC(=O)c1ccc(NC(=O)C2=C(C)OCCS2)cc1 (stereo not drawn)	.	.	.	21	.	.	.	.
CCCCNC(=S)NNC(=O)c1nn(C)cc1Cl	.	.	.	23.3	.	.	27.4	.
CCCNC(=S)N1CCC(NC(=O)c2cccc(C)c2)CC1	.	.	.	20	.	.	.	.
Cc1[nH]c2ccccc2c1-c1csc(N)n1	.	.	.	.	.	.	/	/
Cn1c(NC(=O)c2ccccc2)nc(Cc2ccccc2)c1-c1ccccc1	.	/	/	.	/	/	/	/
Cn1c(=O)c2[nH]c(SCC(=O)NCCc3cccc(F)c3)nc2n(C)c1=O	.	/	/	.	/	/	/	/
CCOc1ncccc1C(=O)Nc1ccc(F)c(Cl)c1	.	.	.	.	.	.	/	/
CSc1nc(N2CCOCC2)c2c(c1C#N)CC(C)(C)OC2	.	.	.	.	.	.	/	/
SMILES	NR1D1 modulator	MsrA inhibitor	bovine MsrA act	sPLA2-III inh	ASAP1 inh	ARFGAP1 inh	sPLA2 confirm	BODIPY interf
O=C(O)CC1(CC(=O)NCc2cc(F)cc3c2OCOC3)CCCCC1	.	.	.	19.5	.	.	.	.
CCCCCCCCN1CN2Cc3ccc(C)cc3C2CS1(=O)=O (stereo not drawn)	.	/	/	.	/	/	/	/
S=c1[nH]nc(-c2cc(-c3ccccc3)n[nH]2)n1/N=C/C=C/c1ccccc1	.	.	.	.	.	.	/	/
CCC(=O)N(CC(=O)Nc1sc(C)c(C)c1C(N)=O)C1CCCCC1	.	.	.	19	.	.	.	.
COC(=O)C1=C(C)N(Cc2ccccc2C(F)(F)F)C(=NCc2ccccc2)NC1c1cccc(F)c1 (stereo not drawn)	.	.	/	.	.	.	/	/
N/C(COc1cc(Cl)cc(Cl)c1)=N\O	.	.	.	20.6	.	.	.	.
CCCC(=O)N1CCC[C@]2(CC[C@H](CCC#N)O2)C1	.	/	/	.	/	/	/	/
Cc1ccccc1C(=O)NC(=S)Nc1ccccc1N1CCCC1	.	.	.	20.1	.	.	27.1	.
O=C(Nc1ccc2c(c1)OCO2)c1cncc(Br)c1	.	.	.	.	.	.	/	/
COc1cc2c(=O)[nH]c3cc([N+](=O)[O-])ccc3c2cc1[N+](=O)[O-]	.	.	.	.	.	.	/	/
S=C(Nc1ccccc1)OC1CCC12CCC(c1ccccc1)CC2 (stereo not drawn)	.	/	/	.	/	/	/	/
CCn1c(CSCc2ccc(C)cc2)n[nH]c1=S	.	.	.	29.9	.	.	25.0	.
Cc1nc(SCC(=O)N2CCOCC2)c2c(=O)n(C)c(=O)n(C)c2n1	.	.	.	21.0	.	.	.	.
Cc1nc2ccccc2n1CSc1ccccc1	.	.	.	21	.	.	.	.
O=C(CSc1nc2ccccc2c(=O)n1-c1ccc(Cl)cc1)NNC(=S)Nc1ccccc1	.	/	/	33.3	/	/	27.1	.
CCN(CC)S(=O)(=O)c1cccc(C(=O)N/N=C/c2cccc(O)c2O)c1	.	.	.	22.6	.	.	.	.
O=C(CSc1nc2ccccc2s1)NNC(=S)Nc1ccc(Br)cc1	.	.	.	23	.	.	.	.
CCCn1c(C(C)C)n[nH]c1=S	.	.	.	26	.	.	.	.
CN1C(=O)C2(c3ccccc31)c1c(oc3ccccc3c1=O)C(=O)N2CCCO (stereo not drawn)	.	.	.	21.2	.	.	.	.
O=C(c1cccc(I)c1)N1CCC(Oc2cccnc2)CC1	.	/	/	.	/	/	/	/
